Experimental findings from the array DNA melting data of Ke et al. (doi:10.1101/2024.01.08.574731) are described below.

A short description of data set [1]: melting temperature; fluorescence melt of hairpins on a sequencing array, two-state fit, raised by 9.35 °C to match UV melts. The following applies: sodium 0.088 M. In a few lines: (§1)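 Bootstrapped two-state fits yielded melting temperature and folding enthalpy for library hairpins. Cy3 fluorescence, with annealed Cy3 and quencher oligos, was imaged on a sequenced MiSeq flow cell in 50 mM Na-HEPES pH 8.0, 25 mM NaCl in 2.5 °C steps up to 60 °C, and normalised to pre-quench Cy3 and to control constructs. Four replicates were combined by inverse variance, and fitted temperatures were raised by 9.35 °C to match UV melts.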

A short description of data set [2]: folding enthalpy; higher = less favourable; fluorescence melt of hairpins on a sequencing array, two-state fit. The following applies: sodium 0.088 M. In a few lines:
as §1

Take GAAATTGGAAACGATTTC (((((.(....).))))): the Tm in data set [1] stood at 37.6 °C. In data set [2], the folding enthalpy is -30.1 kcal/mol.

Consider GAACAAGGAAACTTGCTC ((.((((....)))).)), for which the Tm in data set [1] is 29.4 °C. The folding enthalpy in data set [2] is -19.4 kcal/mol.

Take GAACACCCGAAAGGGTTC (((..(((....)))))): the Tm in data set [1] was 30.7 °C. In addition, the folding enthalpy in data set [2] is -8.81 kcal/mol.

For GAACACCGAAAGGTATTC (((.(((....))).))), the Tm in data set [1] amounted to 37.8 °C. In data set [2], the folding enthalpy is -25 kcal/mol.

Take GAACACGAAAGTGAATTC ((((((....)))..))): in data set [1], the Tm is 25.1 °C. For the same sequence, in data set [2], the folding enthalpy was -13.3 kcal/mol.

As to GAACACGAAAGTGGCTTC ((((((....)))..))), the Tm in data set [1] came to 45.4 °C. In addition, the folding enthalpy in data set [2] was -23 kcal/mol.

For the sequence GAACACGGAAACGCGTTC ((((.((....)).)))), the Tm in data set [1] stood at 48.1 °C. Also, the folding enthalpy in data set [2] is -35.8 kcal/mol.

With GAACACGGAAACGTATTC (((.(((....))).))), in data set [1], the Tm amounted to 33 °C. The folding enthalpy in data set [2] was -22.6 kcal/mol.

Consider GAACACGGAAACGTGTTC (((((((....))))))), for which the Tm in data set [1] turned out to be 67.5 °C. In data set [2], the folding enthalpy is -38.1 kcal/mol.

In the case of GAACAGGGAAACCCGTTC ((((.((....)).)))), in data set [1], the Tm was found to be 41.8 °C. In data set [2], the folding enthalpy is -24.4 kcal/mol.

In the case of GAACAGGGAAACCTGCTC ((.((((....)))).)), the Tm in data set [1] was 37.1 °C. The folding enthalpy in data set [2] is -18.8 kcal/mol.

For GAACAGGGAAACCTGTTC (((((((....))))))), in data set [1], the Tm stood at 59.4 °C. Also, in data set [2], the folding enthalpy is -37.8 kcal/mol.

As for GAACATGAAAATGTTC ((((((....)))))), the Tm in data set [1] is 52 °C. Moreover, in data set [2], the folding enthalpy is -28.9 kcal/mol.

Consider GAACCACCGAAAGGTTTC (((..(((....)))))), for which the Tm in data set [1] is 22.3 °C. In data set [2], the folding enthalpy is -9.16 kcal/mol.

For GAACCAGGAAACTGGCTC ((.((((....)))).)), the Tm in data set [1] came to 39.6 °C. Also, the folding enthalpy in data set [2] was -21.8 kcal/mol.

Turning to GAACCCCGAAAGGGATTC (((.(((....))).))), the Tm in data set [1] was determined as 46 °C. The folding enthalpy in data set [2] is -28.5 kcal/mol.

With GAACCCCGAAAGGGCTTC (((.(((....))).))), the Tm in data set [1] worked out at 34.3 °C. Moreover, the folding enthalpy in data set [2] is -15.3 kcal/mol.

For the sequence GAACCCGAAAGGGTTTC ((((((....))).))), in data set [1], the Tm came to 56.9 °C. Further, the folding enthalpy in data set [2] is -12.1 kcal/mol.

In the case of GAACCCGAAAGGGTTTTC ((((((....)))..))), in data set [1], the Tm came to 55.9 °C. In addition, the folding enthalpy in data set [2] is -13.4 kcal/mol.

Turning to GAACCCGGAAACGAGTTC ((((.((....)).)))), in data set [1], the Tm stood at 40.8 °C. For the same sequence, the folding enthalpy in data set [2] was -27.2 kcal/mol.

Turning to GAACCCGGAAACGGATTC (((.(((....))).))), in data set [1], the Tm came to 41.5 °C. Further, in data set [2], the folding enthalpy was -21 kcal/mol.

Consider GAACCGCGAAAGCGCTTC (((.(((....))).))), for which the Tm in data set [1] came to 35.1 °C. Also, the folding enthalpy in data set [2] was -10.6 kcal/mol.

In the case of GAACCGGAAACGGTTC ((((((....)))))), in data set [1], the Tm stood at 67.4 °C. Further, the folding enthalpy in data set [2] was -33 kcal/mol.

In the case of GAACCGGGAAACTGGTTC (((((.(....).))))), the Tm in data set [1] was 51.4 °C. Moreover, in data set [2], the folding enthalpy was -41.7 kcal/mol.

For GAACCTGGAAACAGGCTC ((.((((....)))).)), the Tm in data set [1] came out at 40 °C. Moreover, the folding enthalpy in data set [2] was -18.9 kcal/mol.

As for GAACGACGAAAGTCATTC (((.(((....))).))), the Tm in data set [1] amounted to 38.6 °C. Also, the folding enthalpy in data set [2] was -21.6 kcal/mol.

Turning to GAACGAGGAAACTCATTC (((.(((....))).))), the Tm in data set [1] stood at 24.8 °C. In addition, the folding enthalpy in data set [2] was -15.5 kcal/mol.

As to GAACGAGGAAACTCGTCC (.(((((....))))).), the Tm in data set [1] worked out at 37.8 °C. The folding enthalpy in data set [2] is -13.7 kcal/mol.

Consider GAACGAGGAAACTCGTTC (((((((....))))))), for which the Tm in data set [1] stood at 63.8 °C. In addition, the folding enthalpy in data set [2] was -41.2 kcal/mol.

With GAACGCCGAAAGGCTTC (((.(((....)))))), the Tm in data set [1] is 44.1 °C. Further, the folding enthalpy in data set [2] is -14.1 kcal/mol.
